Reference: paper PMC3832139 (Cancer chemotherapy and pharmacology, 2013)
Where two headings read alike, the source gives them in different places.

What was measured:
[1] = cited from earlier work
[2] = Prodrug cleavage and preclinical pharmacokinetics; assay type: in vitro ADME
[3] = tested on: phospho-AKT in CD138+ MM cells; experiment: Phospho-AKT flow cytometry of patient bone marrow CD138+ MM cells; assay type: in vivo, human; conditions: patient 002 CD138+ cells before dosing, 10 μM ex vivo, 30 minutes
MM.1R cells [4] = experiment: MTT cytotoxicity assay; assay type: cell-based, human
p110β = conditions: cited from earlier work
[5] = Pharmacokinetics in MM patients, Phase I study of SF1126; conditions: MM patients given SF1126 infusion, dose levels 90–570 mg/m^2
p110γ = conditions: cited from earlier work
MM.1S and MM.1R cells = experiment: Western blot of signaling pathways; assay type: cell-based, human; conditions: for phospho-p70 S6 kinase: MM.1R cells, data not shown; for phosphorylation of AKT, MDM2, and ERK: MM.1S and MM.1R cells, 10 μM
RPMI 8226 cells = experiment: MTT cytotoxicity assay; assay type: cell-based; conditions: Homo sapiens, RPMI-8226, 48 h, read-out: IC50 (cytotoxicity, MTT)
p110δ = conditions: cited from earlier work
MM.1S cells [6] = experiment: MTT cytotoxicity assay; conditions: read-out: IC50 (cytotoxicity, MTT)
[7] = human, in vivo
[8] = tested on: HIF-1α in RPMI 8226 cells; experiment: Hypoxic HIF-1α stabilization, Western blot; assay type: cell-based, human; conditions: RPMI 8226, 1% oxygen, 4 hours, 20 and 40 μM
MM.1R cells [9] = experiment: Cleaved caspase-3 immunocytochemistry; assay type: cell-based, human
MM.1R xenografts [10] = experiment: Immunohistochemistry of MM.1R tumors; assay type: in vivo, mouse; conditions: 50 mg/kg s.c. 3 times weekly
Procedure, shortened: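 Mice bearing s.c. MM.1R flank xenografts (randomized at 100–125 mm³) got test compound 50 mg/kg s.c. or acidified sterile water vehicle, 3 times weekly for 3 weeks. Frozen 4 μm tumor sections were stained with rat anti-mouse CD31; paraffin 5 μm sections were stained overnight with anti-PCNA (PC10). HRP streptavidin-biotin, hematoxylin counterstain, mouse IgG negative control. PCNA labeling index: % positive nuclei over 500 cells, ten 40x fields; SD, n=8.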

HIF-1α in MM.1R cells = experiment: Hypoxic HIF-1α stabilization, Western blot; assay type: cell-based, human; conditions: 1% oxygen, 4 hours
MM.1R xenografts [11] = assay type: in vivo, mouse
[12] = relapsed or refractory MM patients, Phase I
MM.1S cells [13] = experiment: Cleaved caspase-3 immunocytochemistry; assay type: cell-based, human; conditions: for cells positive for cleaved caspase-3: one hour, non-treated 5.9%

For RADS [SF1326], the “rate of cleavage to SF1101” value [1] is given as “same rate as SF1126”.
For `O=c1cc(N2CCOCC2)oc2c(-c3ccccc3)cccc12` [LY294002], the plasma half-life [2] was “does not have a measurable plasma half-life”, the “endogenous downstream AKT phosphorylation, ex vivo treatment” value [3] was “did not suppress” and the IC50 (MM.1R cells [4]; Homo sapiens, 48 h, read-out: IC50 (cytotoxicity, MTT)) was 9.04 µM. For the same compound, the IC50 (p110β) was […], the “t1/2 of active SF1126 hydrolysis product” value [5] was 1.1 to 1.5 h and the IC50 (p110γ) was […]. For the same compound, the “phospho-p70 S6 kinase” value (MM.1S and MM.1R cells) was “decreased”, the “phosphorylation of AKT, MDM2, and ERK” value (MM.1S and MM.1R cells) was “significantly decreased” and the solubility (Solubility) was “only soluble in 100% DMSO”. The IC50 (RPMI 8226 cells) was 5.83 µM, the IC50 (p110δ) was […] and the IC50 (MM.1S cells [6]; Homo sapiens, MM1.S, 48 h) was 7.17 µM.
For `N=C(N)NCCC[C@H](NC(=O)CCC(=O)OC[N+]1(c2cc(=O)c3cccc(-c4ccccc4)c3o2)CCOCC1)C(=O)NCC(=O)N[C@@H](CC(=O)O)C(=O)N[C@@H](CO)C(=O)[O-]` [SF1126], the “clearance of SF1126” value [7] was “rapidly cleared post-infusion”, the “HIF-1α expression under hypoxic conditions” value [8] was “abrogated” and the “increase in caspase 3 cleavage” value (MM.1R cells [9]; 5 μM) was 3 fold. For the same compound, the “increase in caspase 3 cleavage” value (MM.1R cells [9]; 50 μM) was 2.7 fold, the “PCNA-positive proliferating cells (labeling index)” value (MM.1R xenografts [10]; controls 25%, n=8, p<0.02) was 7% and the CD31 microvessel density (MM.1R xenografts [10]; n=8, p<0.007) was “striking decrease”. The IC50 (MM.1R cells [4]; read-out: IC50 (cytotoxicity, MTT), 48 hours, sigmoidal dose-response fit) was 11.7 µM, the “HIF-1α accumulation under hypoxic conditions” value (HIF-1α in MM.1R cells) was “blocked” and the “mean tumor volume relative to controls (fold less)” value (MM.1R xenografts [11]; 50 mg/kg s.c. 3 times weekly for 3 weeks, by 34 days) was “approximately eightfold”. For the same compound, the “untoward effects in mice” value (MM.1R xenografts [11]; mouse, in vivo) was “No untoward effects”, the “effect on disease progression” value [12] was “did not appear to modify disease progression” and the expression of survivin (MM.1S and MM.1R cells) was “not affected”. The “phospho-p70 S6 kinase” value (MM.1S and MM.1R cells) was “decreased”, the “phosphorylation of AKT, MDM2, and ERK” value (MM.1S and MM.1R cells) was “significantly decreased” and the “increase in cleaved caspase-3 over non-treated cells” value (MM.1S cells [13]; 5 μM) was 1.4 fold. The “cells positive for cleaved caspase-3” value (MM.1S cells [13]; 5 μM) was 8.3%, the “increase in cleaved caspase-3 over non-treated cells” value (MM.1S cells [13]; 50 μM) was 1.9 fold and the “cells positive for cleaved caspase-3” value (MM.1S cells [13]; 50 μM) was 11.4%. It also gave an IC50 (MM.1S cells [6]; MM.1S, 48 hours, sigmoidal dose-response fit) of 8.89 µM.
